# Compound activity: PubChem, several laboratories
# Only some compounds are listed: those with a hit (about 1.2% of all), similar ones and a draw of the others.
# HKDC1 inhibitor = HKDC1 hexokinase inhibitors, primary screen, biochemical, fluorescence, uHTS; Q2TB90; recombinant HKDC1, G6PDH/diaphorase resazurin coupled fluorescence; hit rate 0.16% among 340,000; AID 493160, 2011; inhibition, % at 20 µM;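 active means inhibition above about 35% when tested at 20 µM, limit read from the data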
#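 System: Recombinant HKDC1 hexokinase | Amount: HKDC1 at 5 µg/mL | Reagent: Glucose with 1 mM ATP | Doses: Single 20 µM dose | Incubation: Reaction time 90 min, room temperature, protected from light | Signal: Coupled resazurin fluorescence, excitation 525 nm, emission 613 nm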
# Diaphorase inh = diaphorase inhibitors and chemical oxidizers, primary screen, counter-screen for diaphorase-coupled primary assays, biochemical, uHTS, resorufin fluorescence; diaphorase resazurin-to-resorufin fluorescence, NADH, 16 min; bacterial (C. kluyveri) enzyme, not human; inhibition, % at 20 µM; hit rate 0.69% among 190,000; AID 1217, 2008;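 active means primary screen inhibition at 20 µM above a set limit, cut at about 50% in these data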
#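 controls = No-NADH positive control and DMSO neutral control | system = Clostridium kluyveri diaphorase enzyme | timing = reaction incubation of 16 min at room temperature | signal = resorufin fluorescence 544/590 nm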
# PfGluPho inh = PfG6PD enzyme inhibitors, primary screen, biochemical, fluorescence intensity, uHTS | AID 504690, 2011 | hit rate 0.78% among 350,000 | glucose-6-phosphate dehydrogenase-6-phosphogluconolactonase (Plasmodium falciparum 3D7) | PfGluPho enzyme, NADPH resazurin-diaphorase fluorescence | inhibition, % at 20 µM;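 active means inhibition reaching at least a set limit at 20 µM in the primary screen, cut at about 59% in these data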
# Tb hexokinase = Trypanosoma brucei hexokinase 1 inhibitors, primary screen, biochemical, G6PDH-coupled NADH absorbance, MLSCN library; hexokinase 1 [Trypanosoma brucei]; recombinant TbHK1, G6PDH-coupled NADH A340; inhibition, % at 10 µM; hit rate 0.11% among 220,000;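 active means inhibition of 50% or more in the single-dose primary screen; inactive means inhibition below 50%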
# G6PDH CS = L. mesenteroides G6PDH inhibitors, counter-screen for G6PDH-coupled screening assays, biochemical, Leuconostoc mesenteroides enzyme; Purified L. mesenteroides G6PDH, diaphorase/resazurin coupled fluorescence, 45 min; inhibition, % at 5 µM; hit rate 0.12% among 200,000; in the data active means inhibition above about 50%
# A number is an active result; - = inactive; . = no result given.
SMILES,HKDC1 inhibitor,Diaphorase inh,PfGluPho inh,Tb hexokinase,G6PDH CS
S=C1NC2(CCCCC2)Nc2ccccc21,-,-,-,-,-
COc1ccc(F)cc1C(=O)C1CCCN(Cc2cccn2-c2cccnc2)C1 (stereo not drawn),-,94,-,-,-
COc1ccccc1NC(=S)Nc1cccc2cnccc12,-,64.9,-,-,-
CCS(=O)(=O)N1CCC(C(=O)NCCc2ccccc2)CC1,-,-,-,-,-
Cc1ccc(C2N=C(N)Nc3nc(=O)c4ccccc4n32)cc1 (stereo not drawn),-,.,-,-,.
Fc1ccc(NC(=S)Nc2cccc3cnccc23)cc1,-,-,-,-,50.9
CCn1c(C)nc2cc(C(=O)N/N=C/c3cccc(O)c3O)ccc21,-,72.4,-,-,-
O=C(O)c1cc(-c2ccco2)nc2ccc(Br)cc12,-,65,-,-,-
COCCN=c1scc(-c2ccco2)n1/N=C/c1ccc(O)c(O)c1O,-,80,-,-,-
O=C(O)C1=CCC=CC1C(=O)O (stereo not drawn),.,.,-,.,.
C[C@H]1CN([C@@H](C)CO)S(=O)(=O)c2ccc(C#Cc3ccccn3)cc2O[C@@H]1CN(C)C(=O)C1CC1,.,.,-,.,.
CC(C)n1c(SCC(=O)N2c3ccccc3Sc3ccccc32)nc2c1c(=O)n(C)c(=O)n2C,-,76,-,-,-
Cc1cc(-c2nc3c4c5c(sc4[nH]c(=O)n3n2)CCC5)c(C)o1,-,57,-,-,-
O=C1C=CC(=O)C(CNc2ccc(C(=O)OCc3ccccc3)cc2)=C1,47,.,75,.,.
COC(=O)c1nc(NC2=NCCCCC2)n[nH]1,-,-,-,-,-
O=C(c1ccc2nc(-c3ccco3)c(-c3ccco3)nc2c1)N1CCN(c2ccccc2)CC1,-,56,-,-,-
COc1ccc2c(c1)CCO[C@]21O[C@H](CCO)C[C@H](O)[C@H]1O,.,.,-,.,.
CN(c1ccccc1)S(=O)(=O)c1cccc(NS(=O)(=O)c2ccc(/C=C/C(=O)O)cc2)c1,-,59,-,-,-
CC(C)(C)N1C(=O)Cc2c1nc(N)c1c(N)nc(N3CCCCC3CO)c(C#N)c21 (stereo not drawn),-,56.5,88.8,-,-
CC(C)C(=O)N(c1cc2sc(=O)oc2c2ccccc12)S(=O)(=O)c1cccs1,45.0,60.8,74.5,-,-
CC(=O)NNC(=O)c1sc(=S)n2c1[nH]c(=O)c1sccc12,-,-,-,-,-
Oc1ccc(/C=N/Nc2cc(N3CCCC3)nc(N3CCCC3)n2)cc1,-,-,-,-,51.8
CC(=O)Nc1ccc(S(=O)(=O)c2ccnc3cc(Cl)ccc23)cc1,.,.,-,.,.
Cc1cc(C(=O)N2CCc3c([nH]c4ccccc34)C2c2c(F)cccc2Cl)no1 (stereo not drawn),-,57.3,-,-,-
CCOC(=O)c1c(C)oc2c1c(C=NC1CCS(=O)(=O)C1)c(O)c1ccccc12 (stereo not drawn),-,75.8,-,-,-
SMILES,HKDC1 inhibitor,Diaphorase inh,PfGluPho inh,Tb hexokinase,G6PDH CS
CC(C)N=c1scc(-c2ccco2)n1/N=C/c1ccc(O)c(O)c1,-,59,-,-,-
COC(=O)C(Cc1ccccc1)NC(=O)c1ccc(NS(=O)(=O)c2ccc3[nH]c(=O)[nH]c3c2)cc1 (stereo not drawn),-,.,-,.,.
c1ccc(CN2CCN(C(c3ccccc3)c3nnnn3Cc3ccccc3)CC2)cc1 (stereo not drawn),-,-,-,-,-
Cc1ccc(C2CC(=O)N3CN(c4ccc(Br)cc4)CSC3=C2C#N)o1 (stereo not drawn),-,58.3,-,-,-
c1ccc(N=NC2=NN(c3ccccc3)CS2)cc1,.,.,-,.,.
COc1ccc(/C=C(\C#N)c2nc3ccccc3[nH]2)cc1O,-,.,-,.,.
Cc1cc(C)c(NC(=O)CN2C(=O)NC3(CCCc4ccccc43)C2=O)c(Cl)c1 (stereo not drawn),-,.,-,.,.
Cc1ccc(C(c2nnnn2Cc2ccccc2)N2CCN(Cc3ccccc3)CC2)cc1 (stereo not drawn),-,79,-,-,-
S=C(Nc1cccnc1)Nc1cccc2cnccc12,-,61.5,-,-,-
CCC(=O)NC(=S)NNC(=O)c1ccc(OC)cc1,-,-,-,-,-
CCOc1ccc(NC(=S)Nc2cccc3cnccc23)cc1,-,55.0,-,-,-
CCCCCCCNC(=O)C1(CC2CC(c3ccc(Cl)cc3)=NO2)CCN(C(=O)CCCCCBr)CC1 (stereo not drawn),-,.,-,.,.
c1cc2c3c(cccc3c1)C(N1CCCCC1)=N2,-,-,-,-,52
CC(C)c1ccc(NC(=O)C2=NNC(=O)CC2)cc1,-,.,-,-,.
O=C(NC(=S)N1CCCC1)c1cccc([N+](=O)[O-])c1,-,.,-,.,.
Cc1cccc(/C=N/NC(=O)c2c(-c3ccccc3)noc2C)c1O,-,.,-,.,.
O=C1c2cccc3cccc(c23)C(=O)N1/N=C/c1ccc(O)cc1O,-,-,-,-,-
COc1cccc(C2CC(=O)N3CN(c4ccccc4F)CSC3=C2C#N)c1 (stereo not drawn),-,-,83.2,-,-
COCCN(CC(=O)NCc1ccc2c(c1)OCO2)C(=O)CCC(=O)Nc1nccs1,-,-,-,-,-
COc1ccc(-c2cc(=O)oc3cc(OCC(=O)Nc4ccc(CCO)cc4)ccc23)cc1,-,.,-,.,.
O=c1c(CO)cc(CO)cc(CO)c1O,-,.,-,-,.
CCn1c(C)nc2cc(C(=O)NNC(=S)NC(=O)c3ccccc3)ccc21,-,54.9,-,-,-
O=C(Nc1ccc(F)cc1)N1CCN(C(=O)C2CCCO2)CC1 (stereo not drawn),-,.,-,.,.
CCCCN(CCCNC(=O)c1ccc2c(c1)NC(=O)CN2C)c1ccccc1,.,.,-,.,.
C[C@@H]1CN([C@H](C)CO)S(=O)(=O)c2ccc(C#Cc3cccc(F)c3)cc2O[C@@H]1CN(C)C(=O)CN1CCOCC1,.,.,-,.,.
SMILES,HKDC1 inhibitor,Diaphorase inh,PfGluPho inh,Tb hexokinase,G6PDH CS
Cc1ccc(Cl)cc1N(CC(=O)NCc1ccccc1)S(C)(=O)=O,-,.,-,.,.
COc1ccc(Br)cc1C1CC(=O)N2CN(Cc3ccccc3)CSC2=C1C#N (stereo not drawn),-,56.8,71.5,-,-
S=c1nc(-c2ccccc2)oc2c1CCCC2,-,65,-,-,-
COc1ccccc1/C=C/C(=O)Oc1cccc2cccnc12,-,-,-,-,-
CCCN1C(=O)/C(=C/c2c(N3CCNC(=O)C3CC(=O)OCC)nc3c(C)cccn3c2=O)SC1=S (stereo not drawn),-,.,59.9,-,.
CCCCN(C(=O)CCOc1ccc(OCC)cc1)c1c(N)n(Cc2ccccc2)c(=O)[nH]c1=O,.,.,-,.,.
O=C(N/N=C\c1ccc(-c2ccccc2[N+](=O)[O-])o1)C1COc2cc3ccccc3cc2O1 (stereo not drawn),-,64,-,-,-
COC(=O)C1CCN(S(=O)(=O)CCNC(=O)c2ccc(F)cc2)CC1,-,.,-,.,.
